NOD2-RIPK2 inh: inhibitors of human NOD2-RIPK2 interaction | O43353 | CHO BLA complementation NOD2-RIPK2, CCF4 ratio | inhibition, % at 4.98 µM | 360,000 compounds, 0.38% hits | AID 624267; in the data active = inhibition above about 21%
Target sequence (O43353 whole entry, looked up): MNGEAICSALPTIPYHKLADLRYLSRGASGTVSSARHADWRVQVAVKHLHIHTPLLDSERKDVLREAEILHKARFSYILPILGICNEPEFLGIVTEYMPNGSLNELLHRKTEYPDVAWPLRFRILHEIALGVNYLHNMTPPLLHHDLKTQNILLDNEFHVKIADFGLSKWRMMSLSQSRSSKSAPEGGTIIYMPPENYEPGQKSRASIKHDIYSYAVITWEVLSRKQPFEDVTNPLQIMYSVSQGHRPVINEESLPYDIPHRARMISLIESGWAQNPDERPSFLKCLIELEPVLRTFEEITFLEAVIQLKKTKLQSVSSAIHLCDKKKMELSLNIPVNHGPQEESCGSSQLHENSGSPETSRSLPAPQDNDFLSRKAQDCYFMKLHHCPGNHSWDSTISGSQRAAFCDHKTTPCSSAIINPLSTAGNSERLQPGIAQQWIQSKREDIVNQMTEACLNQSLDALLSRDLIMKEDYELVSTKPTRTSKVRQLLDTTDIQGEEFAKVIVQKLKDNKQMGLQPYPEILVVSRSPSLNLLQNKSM
TLR9-MyD88 block: blocks human TLR9 binding to MyD88; Q9NR96+Q99836; CHO BLA complementation TLR9-MyD88, CCF4 FRET ratio; inhibition, % at 4.98 µM; 340,000 compounds, 0.21% hits; AID 504734;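 active = inhibition above the mean over all tested compounds plus 3 SD, cut at about 21% in these data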
UPR XBP1 act: adaptive UPR (XBP1) activation. CHO-XBP1 luciferase reporter, IRE1-XBP1 UPR activation, luminescence; percent of tunicamycin response, DMSO as zero. activation, % at 20 µM. 330,000 compounds, 0.33% hits;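 active = versus positive control, 20 µM dose yields 30% or more activation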
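Assay system: IRE1-XBP1 luciferase reporter CHO line. Input: 1000 cells/well. Buffer or medium: F12 with 10% serum. Doses: 20 µM, 1% DMSO. Times: overnight seeding at 37 °C, 6 h compound treatment at 37 °C. Technique: Steady-Glo luciferase glow luminescence, 10 min after reagent addition.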
TLR4 MyD88 comp: TLR4-MyD88 interaction inhibition in cells; O00206+Q99836; HeLa CL3-4 TLR4/MyD88 BLA complementation, FRET ratio; inhibition, % at 8.4 µM; 200,000 compounds, 0.18% hits; AID 861; in the data active = inhibition above about 25%
CHOP inh: blocks CHOP induction under ER stress | AID 2732 | 220,000 compounds, 3.8% hits | CHO-K1 CHOP-promoter luciferase, tunicamycin-induced, 15-18 h | inhibition, % at 10 µM;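 active = compounds that reduced the stress-induced luciferase reporter signal by more than about 70% of percent inhibition, limit read from the data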
UPR CHOP act: activators of apoptotic arm of unfolded protein response (CHOP); CHO-CHOP luciferase reporter, UPR activation, luminescence; percent of tunicamycin response over DMSO baseline; activation, % at 10 µM; 330,000 compounds, 0.34% hits; AID 449763;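 active = at 10 µM dose, activation of 40% or more, normalized to positive control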
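assay system = CHO CHOP reporter cells | amount = 500 CHO-CHOP cells per well | buffer or medium = F12 with 10% FBS | incubation = 16-18 h cell attachment, then 6 h compound exposure, 37 °C | detection = luminescence read with Steady-Glo | read-out = percent activation relative to tunicamycin control | controls = tunicamycin high control, DMSO low control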
Large screens that a line does not name were inactive. Many of the other results were omitted from the sample, so hits are more common in it than they were.

Cc1ccc(S(=O)(=O)Oc2ccc(/C=C3/C(=N)N4C(=NC3=O)SN=C4S(C)(=O)=O)cc2)cc1	none (no result: TLR4 MyD88 comp, CHOP inh)
CC1(C)COC(c2cccn2Cc2ccc(F)cc2Cl)=N1	CHOP inh 85.4
Cc1onc(-c2c(F)cccc2Cl)c1C(=O)OCC(=O)N(C)c1ccccc1	none (no result: UPR XBP1 act, TLR4 MyD88 comp, CHOP inh, UPR CHOP act)
Cc1cc(C(=O)OC(C)C(=O)Nc2nc(-c3ccccc3)cs2)c(C)o1 (stereo not given)	none
CCn1c2ccccc2n2c(=O)c(=O)n(CC(=O)Nc3ccc(C(C)C)cc3)nc12	CHOP inh 87.0
O=[N+]([O-])c1ccccc1Nc1c2ccccc2nc2ccccc12	CHOP inh 93
CCOC(=O)c1c(C)[nH]c(O)c1C=Nc1ccc(C(F)(F)F)cc1	CHOP inh 82
Cc1ccc(NC(=O)C(OC(=O)c2ccccc2Cl)c2ccccc2)cc1Cl (stereo not given)	none
Cc1ccc2nc(/C(C#N)=C\c3cc(C)n(-c4cccc([N+](=O)[O-])c4)c3C)[nH]c2c1	none
Cc1cc(=O)[nH]c(NN=C2CCC(C(C)(C)C)CC2)n1 (stereo not given)	CHOP inh 82.1
Clc1ccc2nc(-c3ccc(Br)s3)cn2c1	CHOP inh 75
Cc1ccccc1NC(=O)CN1C(=O)NC2(CCc3ccccc32)C1=O (stereo not given)	none (no result: TLR4 MyD88 comp, CHOP inh)
O=C(Cc1ccc(Cl)cc1)Nc1cccc(S(=O)(=O)N2CCCCC2)c1	none (no result: TLR4 MyD88 comp, CHOP inh)
C=CCc1ccccc1OCC(=O)N/N=C/c1ccc(OC(C)=O)cc1OC(C)=O	CHOP inh 73
COc1ccc(-c2nc(CSCC(=O)N3CCN(c4cccc(C)c4)C(C)C3)c(C)o2)cc1OC (stereo not given)	CHOP inh 76.4
Cc1cc(Cl)ccc1OCC(=O)NCCOc1nc(N2CCCCC2)nc(N2CCOCC2)n1	CHOP inh 89
Cc1cn([C@H]2C[C@H](O)[C@@H](/C=C/C(=O)NCc3ccco3)O2)c(=O)[nH]c1=O	none (no result: TLR9-MyD88 block, UPR XBP1 act, TLR4 MyD88 comp, CHOP inh, UPR CHOP act)
CCCn1cnc2c(c1=O)c1nc3ccccc3nc1n2CCc1ccccc1	CHOP inh 73
CCc1ccc(NC(=O)c2ccc(F)c(S(=O)(=O)N(CC)c3ccccc3)c2)cc1	CHOP inh 77
Cc1ccc(S(=O)(=O)c2nc(-c3ccc(F)cc3)oc2SCC(=O)NCC2CCCO2)cc1 (stereo not given)	none
CC1(c2ccc(Cl)cc2Cl)NC(=O)N(CC(=O)NCCC2=CCCCC2)C1=O (stereo not given)	none (no result: UPR XBP1 act, TLR4 MyD88 comp, CHOP inh, UPR CHOP act)
Brc1ccc(NCc2cccc3ccccc23)nc1	CHOP inh 87
O=C(N/N=C/c1ccc(Cl)cc1Cl)c1n[nH]c2c1CCCC2	none
CC(C)(C)C1CCC(=NNc2ccc(S(N)(=O)=O)cc2[N+](=O)[O-])CC1 (stereo not given)	CHOP inh 83.5
O=C(CCCN1C(=O)S/C(=C\c2ccccc2)C1=O)NNC(=O)c1ccccc1O	CHOP inh 95
C=C1C(=O)[C@@]23[C@H](O)C[C@@H]4C(C)(C)CC[C@H](O)[C@]4(C)[C@@H]2C[C@H](O)[C@@H]1[C@H]3O	none
O=C(c1cnn2c(C(F)(F)F)cc(-c3ccccc3)nc12)N1CCCCC1c1cccnc1 (stereo not given)	none
Cc1ccc(C(=O)N/N=C/c2cccnc2)cc1Cl	none (no result: UPR XBP1 act, TLR4 MyD88 comp, CHOP inh, UPR CHOP act)
O=C(C[C@H]1C=C[C@@H](NS(=O)(=O)c2ccccc2)[C@@H](CO)O1)NCc1ccc(Cl)c(Cl)c1	none (no result: TLR9-MyD88 block, UPR XBP1 act, TLR4 MyD88 comp, CHOP inh, UPR CHOP act)
CCCCN1C(=O)C(CC(=O)NCCCN(C)C)CC(C(=O)N2CCCCCC2)=C1C (stereo not given)	none (no result: TLR9-MyD88 block, UPR XBP1 act, TLR4 MyD88 comp, CHOP inh, UPR CHOP act)
COc1cc(OC)c(NC(=O)c2ccco2)cc1Cl	CHOP inh 72
Cc1ccc(-n2nc(C)c3c(C)c(CCC(=O)NCc4ccco4)c(C)nc32)cc1	CHOP inh 70 (no result: TLR4 MyD88 comp)
COc1cccc(OCC(=O)NNC(=O)CCc2ccccc2)c1	none
CCOc1ccc(-c2nnc(N3CCCCC3)c3ccccc23)cc1	CHOP inh 79.2
Cc1ccc(C(=O)Nc2cccc(C(F)(F)F)c2)cc1NC(=O)c1cnnc2ccccc12	CHOP inh 89 (no result: TLR4 MyD88 comp)
Cn1c(C(C#N)C(=O)c2ccco2)nc2ccccc21 (stereo not given)	none
CCOc1ccc2nc(SCC(=O)NNC(=O)c3ccco3)c(C)cc2c1	none (no result: TLR4 MyD88 comp, CHOP inh)
CC(C)C1Cc2c(sc(NC(=S)NC(=O)c3ccccc3)c2C#N)CO1 (stereo not given)	CHOP inh 83
CC1(C)CC(=O)C/C(=N/NC(=O)c2ccc(-c3ccccc3)cc2)C1	none
O=C1c2[nH]nc(-c3ccccc3O)c2C(c2ccc(F)cc2)N1Cc1ccco1 (stereo not given)	CHOP inh 82
CCOC(=O)c1[nH]c(C)c(C(=O)OCC)c1C	none
NC(=O)CC(NC(=O)Cc1ccc(Br)cc1)c1ccc(NCc2ccc(F)cc2)c([N+](=O)[O-])c1 (stereo not given)	CHOP inh 93 (no result: TLR4 MyD88 comp)
CCCCn1c(SCc2ccc(Cl)cc2)nc2c1c(=O)[nH]c(=O)n2C	CHOP inh 82
COc1cccc(Nc2ncnc3ccccc23)c1	none
COc1ccc(-n2nnnc2C(c2ccccc2OC(F)(F)F)N2CCN(C/C=C/c3ccccc3)CC2)cc1 (stereo not given)	none (no result: TLR9-MyD88 block, UPR XBP1 act, TLR4 MyD88 comp, CHOP inh, UPR CHOP act)
Oc1ccccc1CNc1ccc(Br)cn1	none
Cc1ccc(S(=O)(=O)N2C[C@H]3C(=O)C[C@@H]4C(=O)N(c5ccccc5)C(=O)[C@@H]4[C@@H]3C[C@H]2c2cccc(Cl)c2)cc1	none (no result: TLR9-MyD88 block, UPR XBP1 act, TLR4 MyD88 comp, CHOP inh, UPR CHOP act)
CC1(C)N=C(N)NC(=NCCCOc2ccc([N+](=O)[O-])cc2)N1	none (no result: TLR9-MyD88 block, UPR XBP1 act, TLR4 MyD88 comp, CHOP inh, UPR CHOP act)
Clc1ccc(OCc2nn3c(C4CCCCC4)nnc3s2)c(Cl)c1	CHOP inh 87
CC(=O)N1c2ccccc2C2(O)N=C(C)SC12 (stereo not given)	CHOP inh 105
OCC[C@H]1NCc2cc(CO)cc(-c3ccccc3)c21	none (no result: UPR XBP1 act, TLR4 MyD88 comp, CHOP inh, UPR CHOP act)
COc1cccc(C(=O)c2sc(NC(C)C)nc2N)c1	CHOP inh 91
O=C(CN1C(=O)S/C(=C\c2ccccc2)C1=O)NNC(=O)c1ccccc1O	none
O=C(N/N=C/c1cc([N+](=O)[O-])ccc1O)c1ccc(COc2ccc3c(c2)CCC3)o1	UPR XBP1 act 33 (no result: TLR4 MyD88 comp, CHOP inh)
COc1ccc(F)cc1-c1cc(C(=O)NCc2cccc(Cl)c2)[nH]n1	none (no result: TLR9-MyD88 block, UPR XBP1 act, TLR4 MyD88 comp, CHOP inh, UPR CHOP act)
